Measured values as given in ChEMBL document CHEMBL3108770, “Discovery and biological evaluation of novel 1,4-benzoquinone and related resorcinol derivatives that inhibit 5-lipoxygenase” (Eur J Med Chem, 2013).

Columns and labels:
[1] = target: T1, Polyunsaturated fatty acid 5-lipoxygenase (Homo sapiens, UniProt P09917); assay: Inhibition of 5-LO in human PMNL using arachidonic acid as substrate preincubated for 15 mins
T1 sequence (P09917 whole entry): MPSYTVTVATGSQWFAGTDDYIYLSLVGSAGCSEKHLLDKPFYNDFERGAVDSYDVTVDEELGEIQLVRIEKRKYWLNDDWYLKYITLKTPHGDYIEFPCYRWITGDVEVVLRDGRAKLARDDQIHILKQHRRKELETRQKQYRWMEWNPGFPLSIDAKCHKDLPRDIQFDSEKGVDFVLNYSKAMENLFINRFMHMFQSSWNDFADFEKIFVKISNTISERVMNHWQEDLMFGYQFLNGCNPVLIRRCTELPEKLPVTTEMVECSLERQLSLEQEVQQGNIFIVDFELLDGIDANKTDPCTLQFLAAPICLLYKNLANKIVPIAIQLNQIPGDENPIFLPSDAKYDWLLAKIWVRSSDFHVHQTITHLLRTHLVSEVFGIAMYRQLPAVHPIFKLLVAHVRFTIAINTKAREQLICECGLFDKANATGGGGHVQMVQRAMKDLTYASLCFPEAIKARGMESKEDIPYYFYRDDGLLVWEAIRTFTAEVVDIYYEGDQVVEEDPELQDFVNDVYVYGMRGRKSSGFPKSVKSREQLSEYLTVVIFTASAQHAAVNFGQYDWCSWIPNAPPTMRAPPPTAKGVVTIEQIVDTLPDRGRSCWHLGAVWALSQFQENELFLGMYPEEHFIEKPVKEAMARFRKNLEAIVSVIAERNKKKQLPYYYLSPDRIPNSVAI
How it was run: (§1)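 PMNL were isolated from buffy coats by dextran sedimentation, Nycoprep centrifugation and hypotonic lysis of erythrocytes, then resuspended in PBS pH 7.4 with 1 mg/mL glucose and 1 mM CaCl₂. Cells were pre-incubated with compound for 15 min at 37 °C, then stimulated with A23187 plus AA for 10 min at 37 °C. 15-LO comes from eosinophils and 12-LO from adhering platelets in the preparation. After methanol/HCl stop and PGB₁ addition, metabolites were extracted and quantified by HPLC. Mean ± S.E.M., n = 3–4.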

[2] = target: T2, Polyunsaturated fatty acid lipoxygenase ALOX15 (Homo sapiens, UniProt P16050); assay: Inhibition of 15-LO in human PMNL using arachidonic acid as substrate preincubated for 15 mins; how it was run: as §1
T2 sequence (P16050 whole entry): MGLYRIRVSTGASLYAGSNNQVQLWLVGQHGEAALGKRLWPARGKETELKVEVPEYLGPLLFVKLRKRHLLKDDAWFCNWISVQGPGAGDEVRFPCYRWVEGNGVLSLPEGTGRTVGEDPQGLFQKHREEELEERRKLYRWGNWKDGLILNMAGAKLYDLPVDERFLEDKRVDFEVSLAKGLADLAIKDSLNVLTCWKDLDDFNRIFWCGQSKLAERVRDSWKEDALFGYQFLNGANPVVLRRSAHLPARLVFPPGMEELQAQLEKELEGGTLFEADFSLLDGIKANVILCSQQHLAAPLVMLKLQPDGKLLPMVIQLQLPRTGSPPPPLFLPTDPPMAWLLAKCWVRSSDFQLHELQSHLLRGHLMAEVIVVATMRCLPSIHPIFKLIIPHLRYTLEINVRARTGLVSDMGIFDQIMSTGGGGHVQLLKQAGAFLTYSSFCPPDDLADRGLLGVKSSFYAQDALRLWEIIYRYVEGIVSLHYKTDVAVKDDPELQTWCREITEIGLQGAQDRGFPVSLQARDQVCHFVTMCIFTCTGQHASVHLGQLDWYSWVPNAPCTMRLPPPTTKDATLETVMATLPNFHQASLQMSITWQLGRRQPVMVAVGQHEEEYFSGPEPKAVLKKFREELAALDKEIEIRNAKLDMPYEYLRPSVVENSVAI

[3] = target: T3, Polyunsaturated fatty acid 5-lipoxygenase (Homo sapiens) (UniProt P09917); assay: Inhibition of 5-LO in human PMNL using arachidonic acid as substrate assessed as residual activity at 10 uM preincubated for 15 mins; how it was run: as §1
T3 sequence (whole entry): T1 sequence (P09917 whole entry)

[4] = target: T4, Polyunsaturated fatty acid lipoxygenase ALOX15 (Homo sapiens) (UniProt P16050); assay: Inhibition of 15-LO in human PMNL using arachidonic acid as substrate assessed as residual activity at 10 uM preincubated for 15 mins; how it was run: as §1
T4 sequence (whole entry): T2 sequence (P16050 whole entry)

[5] = target: T1, Polyunsaturated fatty acid 5-lipoxygenase; assay: Inhibition of human recombinant 5-LO expressed in Escherichia coli BL21 using arachidonic acid as substrate after 10 mins
How it was run: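 Purified 5-LO was diluted in PBS/EDTA and pre-incubated with compound for 5–10 min at 4 °C, then pre-warmed for 30 s at 37 °C. The reaction was started with 2 mM CaCl₂ plus AA, run 10 min at 37 °C and stopped with ice-cold methanol. Products were analysed by HPLC.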

[6] = target: T3, Polyunsaturated fatty acid 5-lipoxygenase (Homo sapiens); assay: Inhibition of human recombinant 5-LO expressed in Escherichia coli BL21 using arachidonic acid as substrate assessed as residual activity at 10 uM after 10 mins
[7] = target: T5, Polyunsaturated fatty acid lipoxygenase ALOX12 (Homo sapiens, UniProt P18054); assay: Inhibition of 12-LO in human PMNL using arachidonic acid preincubated for 15 mins; how it was run: as §1
T5 sequence (P18054 whole entry): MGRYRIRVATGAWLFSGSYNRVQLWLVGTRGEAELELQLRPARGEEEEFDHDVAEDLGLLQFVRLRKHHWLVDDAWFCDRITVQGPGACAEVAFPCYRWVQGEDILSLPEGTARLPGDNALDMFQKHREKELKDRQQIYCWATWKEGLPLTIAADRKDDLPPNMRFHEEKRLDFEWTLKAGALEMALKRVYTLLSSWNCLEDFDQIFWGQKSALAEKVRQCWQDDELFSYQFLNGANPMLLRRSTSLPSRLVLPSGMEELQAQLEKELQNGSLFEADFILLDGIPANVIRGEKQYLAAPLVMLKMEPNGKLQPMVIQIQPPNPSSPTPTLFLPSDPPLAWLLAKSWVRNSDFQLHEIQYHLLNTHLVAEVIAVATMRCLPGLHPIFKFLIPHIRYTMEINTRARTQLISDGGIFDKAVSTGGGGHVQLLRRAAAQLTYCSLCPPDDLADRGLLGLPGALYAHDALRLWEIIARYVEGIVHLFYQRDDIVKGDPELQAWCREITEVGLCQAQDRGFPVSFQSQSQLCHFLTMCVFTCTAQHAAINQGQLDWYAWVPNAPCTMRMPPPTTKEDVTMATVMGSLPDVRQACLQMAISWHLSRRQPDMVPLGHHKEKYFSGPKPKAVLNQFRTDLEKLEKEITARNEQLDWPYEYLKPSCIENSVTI

[8] = target: T6, Polyunsaturated fatty acid lipoxygenase ALOX12 (Homo sapiens) (UniProt P18054); assay: Inhibition of 12-LO in human PMNL using arachidonic acid as substrate assessed as residual activity at 10 uM preincubated for 15 mins; how it was run: as §1
T6 sequence (whole entry): T5 sequence (P18054 whole entry)

[9] = target: T1, Polyunsaturated fatty acid 5-lipoxygenase; assay: Competitive inhibition of human recombinant 5-LO expressed in Escherichia coli BL21 using 40 uM of arachidonic acid as substrate preincubated for 15 mins measured after 10 mins
How it was run: (§2)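 Purified 5-LO was pre-incubated with inhibitor or vehicle (0.1% DMSO) for 15 min at 4 °C, then warmed for 30 s at 37 °C. The reaction was started with 2 mM CaCl₂ plus AA at 2.5, 5, 10, 20 or 40 µM and run 10 min at 37 °C. Products were analysed by HPLC. Results are % of uninhibited control, mean ± S.E.M., n = 3.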

[10] = target: T1, Polyunsaturated fatty acid 5-lipoxygenase; assay: Competitive inhibition of human recombinant 5-LO expressed in Escherichia coli BL21 using 5 uM of arachidonic acid as substrate preincubated for 15 mins measured after 10 mins; how it was run: as §2

| IC50 [1] [µM] | IC50 [2] [µM] | Activity [3] [%] | Activity [4] [%] | IC50 [5] [µM] | Activity [6] [%] | IC50 [7] [µM] | Activity [8] [%] | IC50 [9] [µM] | IC50 [10] [µM] | Structure (SMILES) |
| --- | --- | --- | --- | --- | --- | --- | --- | --- | --- | --- |
| 4.2 | > 10 | 22.7 | 106 | 2.8 | 9.4 | > 10 | 72.3 |  |  | Oc1ccc(-c2ccccc2)c(O)c1 |
| > 10 |  | 84.1 | 182 | 6.3 | 30.7 |  | 93.3 |  |  | Oc1ccc(-c2cccc3c2oc2ccccc23)c(O)c1 |
| 2.3 | > 10 | 8.9 | 191 | 7.4 | 37.2 | > 10 | 79.2 |  |  | Oc1ccc(Cc2ccc3ccccc3c2)c(O)c1 |
| > 10 |  | 74.1 | 79.8 | 0.8 | 30.8 |  | 46.2 |  |  | O=C1C=C(c2cccc3c2oc2ccccc23)C(=O)C=C1O |
| 6.8 | > 10 | 42.4 | 108 | > 10 | 57.4 | > 10 | 96 |  |  | O=C(Cc1ccc2ccccc2c1)c1ccc(O)cc1O |
| 3 | > 10 | 15.9 | 185 | 1.4 | 14.2 | > 10 | 89.8 |  |  | CCCCCCC1=CC(=O)C(O)=CC1=O |
| > 10 |  | 61.3 | 116 | 4.6 | 8 |  | 60.9 |  |  | O=C1C=C(c2cccc([N+](=O)[O-])c2)C(=O)C=C1O |
| > 10 |  | 64.1 | 108 | > 10 | 84.3 |  | 90.1 |  |  | O=[N+]([O-])c1cccc(-c2ccc(O)cc2O)c1 |
| > 10 |  | 74 | 80.9 | 9 | 45.2 |  | 81.1 |  |  | O=C1C=C(Cc2ccc3cc(C(=O)O)ccc3c2)C(=O)C=C1O |
| > 10 |  | 93.3 | 132 | > 10 | 74.3 |  | 95.4 |  |  | O=C1C=C(Cc2ccccc2)C(=O)C=C1O |
| > 10 |  | 103 | 96.4 | > 10 | 110 |  | 84 |  |  | COC1=CC(=O)C(O)=C(Cc2ccccc2)C1=O |
| 2.3 | > 10 | 5.3 | 147 | 0.78 | 8.7 | > 10 | 71.9 | 0.31 | 0.97 | O=C1C=C(Cc2ccc3ccccc3c2)C(=O)C=C1O |
| 6.7 |  | 21.2 | 47.9 | 0.28 | 7.1 |  | 73.1 |  |  | COC1=CC(=O)C(Oc2ccc3ccccc3c2)=CC1=O |
| > 10 |  | 60 | 116 | 9.4 | 47.6 |  | 77 |  |  | Oc1ccc(Cc2ccccc2)c(O)c1 |
| > 10 |  | 56.1 | 89.5 | > 10 | 92.3 |  | 76.4 |  |  | COC1=CC(=O)C(O)=C(Cc2ccc3ccccc3c2)C1=O |
| 0.58 | > 10 | 5.4 | 87.9 | 11 | 51 | > 10 | 60.9 |  |  | O=C1C=C(O)C(=O)C(CC2CCC3CCCCC3C2)=C1O (stereo not drawn) |
| 2.8 | > 10 | 18.6 | 110 | 4.6 | 25.6 | > 10 | 69.3 |  |  | CCCCCCc1ccc(O)cc1O [HEXYLRESORCINOL] |
| > 10 |  | 90.4 | 87.3 | > 10 | 95.2 |  | 85.2 |  |  | O=C1C=C(O)C(=O)C(CC2CCCCC2)=C1O |
| 2.1 | > 10 | 10.5 | 58.3 | 3.2 | 15.4 | > 10 | 91.4 |  |  | Oc1ccc(-c2cccc3c2Sc2ccccc2S3)c(O)c1 |
| > 10 |  | 92.8 | 115 | > 10 | 100 |  | 115 |  |  | Oc1ccc(-c2csc3ccccc23)c(O)c1 |
